Source: ChEMBL document CHEMBL1139794, “Anti-AIDS agents 66: syntheses and anti-HIV activity of phenolic and aza 3',4'-di-O-(-)-camphanoyl-(+)-cis-khellactone (DCK) derivatives” (Bioorg Med Chem, 2007)

tested on: not listed separately; test: Therapeutic index, ratio of IC50 for human H9 cells to EC50 for HIV1 3B; format: cell-based; conditions: read-out: Ratio IC50/EC50

Point of comparison: `Cc1cc2c(c3oc(=O)cc(O)c13)[C@@H](OC(=O)C13CCC(C)(C(=O)O1)C3(C)C)[C@@H](OC(=O)C13CCC(C)(C(=O)O1)C3(C)C)C(C)(C)O2` (some centres undefined), selectivity ratio 12. Against it:
- Cc1c(O)c2ccc3c(c2oc1=O)[C@@H](OC(=O)C12CCC(C)(C(=O)O1)C2(C)C)[C@@H](OC(=O)C12CCC(C)(C(=O)O1)C2(C)C)C(C)(C)O3 (some centres undefined) — higher, 15
- CC1(C)Oc2ccc3c(O)cc(=O)oc3c2[C@@H](OC(=O)C23CCC(C)(C(=O)O2)C3(C)C)[C@H]1OC(=O)C12CCC(C)(C(=O)O1)C2(C)C (some centres undefined) — not separable, > 3
- Cc1cc(=O)oc2c3c(c(O)cc12)OC(C)(C)[C@H](OC(=O)C12CCC(C)(C(=O)O1)C2(C)C)[C@@H]3OC(=O)C12CCC(C)(C(=O)O1)C2(C)C (some centres undefined) — higher, > 25
- Cc1cc(=O)oc2c3c(ccc12)NC(C)(C)[C@H](OC(=O)C12CCC(C)(C(=O)O1)C2(C)C)[C@@H]3OC(=O)C12CCC(C)(C(=O)O1)C2(C)C (some centres undefined) — higher, > 42
- Cc1cc(=O)oc2c3c(ccc12)OC(C)(C)[C@H](OC(=O)C12CCC(C)(C(=O)O1)C2(C)C)[C@@H]3OC(=O)C12CCC(C)(C(=O)O1)C2(C)C (some centres undefined) — higher, > 500
- Cc1cn([C@H]2C[C@H](N=[N+]=[N-])[C@@H](CO)O2)c(=O)[nH]c1=O [ZIDOVUDINE] — higher, 38000

tested on: H9; test: Reduction in cell viability of human H9 cells; format: cell-based; conditions: not given

Point of comparison: `Cc1c(O)c2ccc3c(c2oc1=O)[C@@H](OC(=O)C12CCC(C)(C(=O)O1)C2(C)C)[C@@H](OC(=O)C12CCC(C)(C(=O)O1)C2(C)C)C(C)(C)O3` (some centres undefined), IC50 31 µM. Against it:
- CC1(C)Oc2ccc3c(O)cc(=O)oc3c2[C@@H](OC(=O)C23CCC(C)(C(=O)O2)C3(C)C)[C@H]1OC(=O)C12CCC(C)(C(=O)O1)C2(C)C (some centres undefined) — higher, > 40 µM
- Cc1cc2c(c3oc(=O)cc(O)c13)[C@@H](OC(=O)C13CCC(C)(C(=O)O1)C3(C)C)[C@@H](OC(=O)C13CCC(C)(C(=O)O1)C3(C)C)C(C)(C)O2 (some centres undefined) — 2.2-fold lower, 14 µM
- Cc1cc(=O)oc2c3c(c(O)cc12)OC(C)(C)[C@H](OC(=O)C12CCC(C)(C(=O)O1)C2(C)C)[C@@H]3OC(=O)C12CCC(C)(C(=O)O1)C2(C)C (some centres undefined) — higher, > 38 µM
- Cc1cc(=O)oc2c3c(ccc12)NC(C)(C)[C@H](OC(=O)C12CCC(C)(C(=O)O1)C2(C)C)[C@@H]3OC(=O)C12CCC(C)(C(=O)O1)C2(C)C (some centres undefined) — higher, > 32 µM
- Cc1cc(=O)oc2c3c(ccc12)OC(C)(C)[C@H](OC(=O)C12CCC(C)(C(=O)O1)C2(C)C)[C@@H]3OC(=O)C12CCC(C)(C(=O)O1)C2(C)C (some centres undefined) — not separable, > 10 µM
- Cc1cn([C@H]2C[C@H](N=[N+]=[N-])[C@@H](CO)O2)c(=O)[nH]c1=O [ZIDOVUDINE] — 61-fold higher, 1900 µM

tested on: not listed separately; test: Metabolic stability in human liver microsomes assessed as half life at 1 uM; format: ADME, Microsome; conditions: not given
How it was run: (§1)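 Compound in 100 mM sodium phosphate, pH 7.4, with 0.1 mg/mL human liver microsomes and 5 mM MgCl2. Preincubated 10 min at 37 °C, then started with NADPH (15 mM stock). Run in duplicate, with NADPH-free controls. Sampled at 0–60 min and quenched in ice-cold acetonitrile with internal standard. Quantified by HPLC-UV; % remaining relative to 0 min gave t1/2, and scaled Clint in L/min/kg.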

Point of comparison: `Cc1c(O)c2ccc3c(c2oc1=O)[C@@H](OC(=O)C12CCC(C)(C(=O)O1)C2(C)C)[C@@H](OC(=O)C12CCC(C)(C(=O)O1)C2(C)C)C(C)(C)O3` (some centres undefined), half-life at 1 µM 3.5 min. Against it:
- Cc1cc(=O)oc2c3c(c(O)cc12)OC(C)(C)[C@H](OC(=O)C12CCC(C)(C(=O)O1)C2(C)C)[C@@H]3OC(=O)C12CCC(C)(C(=O)O1)C2(C)C (some centres undefined) — within 1.5-fold, 3.1 min
- Cc1cc(=O)oc2c3c(ccc12)NC(C)(C)[C@H](OC(=O)C12CCC(C)(C(=O)O1)C2(C)C)[C@@H]3OC(=O)C12CCC(C)(C(=O)O1)C2(C)C (some centres undefined) — 2.7-fold higher, 9.6 min
- Cc1cc(=O)oc2c3c(ccc12)OC(C)(C)[C@H](OC(=O)C12CCC(C)(C(=O)O1)C2(C)C)[C@@H]3OC(=O)C12CCC(C)(C(=O)O1)C2(C)C (some centres undefined) — within 1.5-fold, 3.4 min

tested on: Liver microsomes; test: Intrinsic clearance in human liver microsomes at 1 uM; format: ADME, Microsome; conditions: not given; how it was run: as §1

Point of comparison: `Cc1cc(=O)oc2c3c(ccc12)NC(C)(C)[C@H](OC(=O)C12CCC(C)(C(=O)O1)C2(C)C)[C@@H]3OC(=O)C12CCC(C)(C(=O)O1)C2(C)C` (some centres undefined), clearance 700 mL/min/kg. Against it:
- Cc1c(O)c2ccc3c(c2oc1=O)[C@@H](OC(=O)C12CCC(C)(C(=O)O1)C2(C)C)[C@@H](OC(=O)C12CCC(C)(C(=O)O1)C2(C)C)C(C)(C)O3 (some centres undefined) — 2.9-fold higher, 2000 mL/min/kg
- Cc1cc(=O)oc2c3c(c(O)cc12)OC(C)(C)[C@H](OC(=O)C12CCC(C)(C(=O)O1)C2(C)C)[C@@H]3OC(=O)C12CCC(C)(C(=O)O1)C2(C)C (some centres undefined) — 3.3-fold higher, 2300 mL/min/kg
- Cc1cc(=O)oc2c3c(ccc12)OC(C)(C)[C@H](OC(=O)C12CCC(C)(C(=O)O1)C2(C)C)[C@@H]3OC(=O)C12CCC(C)(C(=O)O1)C2(C)C (some centres undefined) — 2.9-fold higher, 2000 mL/min/kg

tested on: Human immunodeficiency virus 1; test: Antiviral activity against HIV1 3B replication in H9 cells; format: functional, organism-based; conditions: Human immunodeficiency virus 1, 3B

Point of comparison: `Cc1cc(=O)oc2c3c(ccc12)NC(C)(C)[C@H](OC(=O)C12CCC(C)(C(=O)O1)C2(C)C)[C@@H]3OC(=O)C12CCC(C)(C(=O)O1)C2(C)C` (some centres undefined), EC50 0.77 µM. Against it:
- Cc1c(O)c2ccc3c(c2oc1=O)[C@@H](OC(=O)C12CCC(C)(C(=O)O1)C2(C)C)[C@@H](OC(=O)C12CCC(C)(C(=O)O1)C2(C)C)C(C)(C)O3 (some centres undefined) — 2.7-fold higher, 2.1 µM
- CC1(C)Oc2ccc3c(O)cc(=O)oc3c2[C@@H](OC(=O)C23CCC(C)(C(=O)O2)C3(C)C)[C@H]1OC(=O)C12CCC(C)(C(=O)O1)C2(C)C (some centres undefined) — 19-fold higher, 15 µM
- Cc1cc2c(c3oc(=O)cc(O)c13)[C@@H](OC(=O)C13CCC(C)(C(=O)O1)C3(C)C)[C@@H](OC(=O)C13CCC(C)(C(=O)O1)C3(C)C)C(C)(C)O2 (some centres undefined) — 1.6-fold higher, 1.2 µM
- Cc1cc(=O)oc2c3c(c(O)cc12)OC(C)(C)[C@H](OC(=O)C12CCC(C)(C(=O)O1)C2(C)C)[C@@H]3OC(=O)C12CCC(C)(C(=O)O1)C2(C)C (some centres undefined) — 1.9-fold higher, 1.5 µM
- Cc1cc(=O)oc2c3c(ccc12)OC(C)(C)[C@H](OC(=O)C12CCC(C)(C(=O)O1)C2(C)C)[C@@H]3OC(=O)C12CCC(C)(C(=O)O1)C2(C)C (some centres undefined) — 38-fold lower, 0.02 µM
- Cc1cn([C@H]2C[C@H](N=[N+]=[N-])[C@@H](CO)O2)c(=O)[nH]c1=O [ZIDOVUDINE] — 15-fold lower, 0.05 µM
